Measured values pooled from the literature.
Compare with care: the assays were run in different laboratories. pEC50, pIC50: −log10 of the molar value.
Organism: Plasmodium falciparum
Read-out: parasite growth

SMILES | assay | test system | setting | endpoint | result
O=C(Nc1ccc(F)cc1C(=O)O)c1ccc(-c2ccccc2)cc1 | SYBR Green | NF54 | 10 µM, 96 h, blood stage | inhibition | 12.7%
c1cnc(Nc2ccnc3cc(-c4cn[nH]c4)ccc23)cn1 |  | D6 | drug-resistant strain, blood stage | pEC50 | 6.03
CCn1cc(-c2ccnn2C)c(=O)c2cc(F)c(N3CCC(C)CC3)cc21 |  | 3D7 | 72 h, blood stage | pEC50 | < 5.00
O=C(Nc1cc(F)ccc1C(=O)O)c1ccc(-c2ccccc2)cc1 | SYBR Green | NF54 | 10 µM, 96 h, blood stage | inhibition | 17.2%
CCn1cc(C(=O)O)c(=O)c2cc(F)c(N3CCC(C)CC3)cc21 |  | 3D7 | 72 h, blood stage | pEC50 | < 5.00
Cc1ccc(Nc2ccnc3cc(-c4ccc(S(=O)(=O)N5CCN(C)CC5)cc4)ccc23)cc1Cl |  | D6 | drug-resistant strain, blood stage | pEC50 | 7.19
CCCC1CCN(c2cc3c(cc2F)c(=O)c(C(=O)OCC)cn3CC)CC1 |  | 3D7 | 72 h, blood stage | pEC50 | 7.52
O=C(Nc1c(F)cccc1C(=O)O)c1ccc(-c2ccccc2)cc1 |  | NF54 | 2 µM, 48 h, gametocyte | inhibition | 38.8%
COc1cnc(Nc2ccnc3cc(-c4ccc(S(=O)(=O)N5CCN(C)CC5)cc4)ccc23)cn1 |  | D6 | drug-resistant strain, blood stage | pEC50 | 6.89
Cc1ccc(-c2ccccc2C(=O)Nc2c(C)cccc2C(=O)O)cc1 | SYBR Green | NF54 | 10 µM, 96 h, blood stage | inhibition | 8.4%
COc1ccc(Nc2ccnc3cc(-c4ccc(S(=O)(=O)N5CCN(C)CC5)cc4)ccc23)cc1Cl |  | D6 | drug-resistant strain, blood stage | pEC50 | 7.92
CCn1cc(-c2nc(C)no2)c(=O)c2cc(F)c(N3CCC(C)(C)CC3)cc21 |  | 3D7 | 72 h, blood stage | pEC50 | 5.83
C[C@@H]1CC[C@H]2[C@@H](C)C(=O)O[C@@H]3O[C@@]4(C)CC[C@@H]1[C@]32OO4 |  | D6 | 72 h, blood stage | IC50 | 4.7 ng/mL
O=C(c1ccc(Nc2nccc(-c3ccc4ccccc4c3)n2)cc1)N1CCC(N2CCCC2)CC1 | SYBR Green | 3D7 | 1 µM, blood stage | inhibition | > 75%
CCCC1CCN(c2cc3c(cc2F)c(=O)c(-c2nc(C)no2)cn3CC)CC1 |  | 3D7 | 72 h, blood stage | pEC50 | 8.10
CN1CCN(c2nccc(Nc3ccc4c(Nc5cnccn5)ccnc4c3)n2)CC1 |  | D6 | drug-resistant strain, blood stage | pEC50 | 6.74
CCn1cc(-c2ccccn2)c(=O)c2cc(F)c(N3CCC(C)CC3)cc21 |  | 3D7 | 72 h, blood stage | pEC50 | < 5.00
C[C@@H]1CC[C@H]2[C@@H](C)C(=O)O[C@@H]3O[C@@]4(C)CC[C@@H]1[C@]32OO4 |  | W2 | drug-resistant strain, blood stage | pIC50 | 7.82
